Rows were chosen to be rich in hits. Some 3% of all compounds tested hit in one or more screens of this group.
PfG6PD inh: PfG6PD (Plasmodium falciparum) enzyme inhibition | PfGluPho enzyme, NADPH resazurin-diaphorase fluorescence | inhibition, % at 20 µM | actives 0.78% (n = 350,000) | AID 504690;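 active means inhibition reaching at least a set limit at 20 µM in the primary screen, cut at about 59% in these data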;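 further: 0% = DMSO wells with substrate and 100% = DMSO wells lacking glucose-6-phosphate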
B2AR ag: agonists of human beta-2 adrenergic receptor inducing internalization; P07550; Am2.2-beta2AR cells, FAP receptor internalization, flow cytometry; response, % (no concentration beside the values); actives 0.43% (n = 340,000); AID 504454;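 active means response above a set limit, near 3 SD of response in nonfluorescent compounds, cut at about 42% in these data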
MC4R antagonist: antagonists of human melanocortin 4 receptor (MC4R); inhibition, % at 6.5 µM; MC4R-expressing cells, MTII-stimulated cAMP, LANCE TR-FRET; P32245; actives 0.48% (n = 360,000);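 active means inhibition above its plate's cutoff, the mean of tested wells on that plate plus 3 SD, cut at about 29% in these data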;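 further: 0% = Melanotan II alone and 100% = Melanotan II plus saturating MCL0020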
Target sequence (P32245 whole entry, looked up): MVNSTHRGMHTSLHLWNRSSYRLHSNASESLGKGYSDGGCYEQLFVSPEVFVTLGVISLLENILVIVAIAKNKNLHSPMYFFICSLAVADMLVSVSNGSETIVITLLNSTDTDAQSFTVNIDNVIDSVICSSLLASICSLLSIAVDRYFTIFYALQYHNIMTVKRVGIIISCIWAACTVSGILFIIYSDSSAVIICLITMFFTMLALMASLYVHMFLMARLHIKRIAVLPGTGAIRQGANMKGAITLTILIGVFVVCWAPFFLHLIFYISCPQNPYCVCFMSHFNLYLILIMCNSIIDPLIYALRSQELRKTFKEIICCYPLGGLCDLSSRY
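Material – human MC4R-expressing U2OS cells · Repeats – no replicates · Detection – TR-FRET with Eu-cAMP and labeled anti-cAMP, 671 nm · Times – compound 30 min, challenge 1 h, detection 1 h · Compound – single nominal compound dose of 6.5 µM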
ABHD5 PLIN5 PPI: ABHD5-PLIN5 protein interaction inhibition; inhibition, % at 4 µM; AID 602281; Split G. princeps luciferase complementation, luminescence, 4 h; actives 0.78% (n = 360,000); Q00G26+Q8WTS1;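 active means inhibition above the mean inhibition across every tested compound plus 3 SD, cut at about 22% in these data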;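 further: 0% = DMSO only wells and the 100% control is not disclosed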
MC4R barr agon: agonists of human melanocortin 4 receptor (MC4R) beta-arrestin | U2OS MC4R beta-arrestin complementation, luminescence; percent of melanotan II response, DMSO zero | AID 540308 | activation, % at 8.9 µM | actives 0.98% (n = 360,000);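 active means activation above a per-plate cutoff, the mean activation of sample wells on that plate plus 3 SD, cut at about 8% in these data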
MC4R barr ag: human MC4R beta-arrestin agonism confirmation; shares compounds with MC4R barr agon; U2OS MC4R beta-arrestin recruitment, luminescence; scaled DMSO 0%, Melanotan II 100%; activation, % at 8.9 µM; actives 31% (n = 2,400);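 active means mean activation across replicates above the hit cutoff set in the earlier primary screen, cut at about 8% in these data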
MOR-DOR barr ag: activates mu-delta opioid heterodimer, MC4R agonist counter-screen; activation, % at 9.2 µM; AID 602194; actives 5.8% (n = 2,400); U2OS PathHunter beta-arrestin, beta-gal luminescence; percent of deltorphin B response, DMSO zero; shares compounds with MC4R barr agon;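 active means mean activation across replicates exceeds the hit threshold derived in the earlier primary screen, cut at about 18% in these data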;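 further: 100% = deltorphin B at 0.9 µM final and 0% = DMSO alone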
Numbers without * were called inactive; x = no result given.

SMILES	PfG6PD inh	B2AR ag	MC4R antagonist	ABHD5 PLIN5 PPI	MC4R barr agon	MC4R barr ag	MOR-DOR barr ag
CCOC(=O)CSc1c(-c2ccc(Cl)cc2)[nH]c2ccccc12	34	14	12	-13	11*	4	14
CCCNC(=O)c1ccc(-c2nc3ccccc3s2)s1	-7	2	11	4	11*	-2	11
Cc1ccc(N(CC(=O)NC(C)(C)C)C(=O)CCC(=O)Nc2ccccn2)cc1	-1	x	8	3	-1	x	x
COc1cccc(C(=O)Nc2ccc(-c3nc4ccccc4o3)c(O)c2)c1	-12	19	-1	-4	11*	4	4
CCCn1ncc(CN2CCC(N3CCC(C(=O)N4CCOCC4)CC3)CC2)c1C	-5	3	-1	9	1	x	x
N#C/C(=C\c1cn(Cc2cccc(F)c2)c2ccccc12)C(=O)NCc1ccco1	-9	-2	-1	-2	31*	6	2
O=C(COC(=O)c1sc2ccccc2c1Cl)Nc1ncc(Cl)cc1Cl	-7	13	-5	10	27*	-2	4
O=C(CCN1C(=O)/C(=C/C=C/c2ccccc2)SC1=S)Nc1cccnc1	4	0	-7	2	12*	32*	13
O=C(CCc1c[nH]c2ccccc12)NCC1COc2ccccc2O1 (configuration not stated)	5	-4	14	-2	11*	-3	1
CCc1ccccc1NC(=S)Nn1cnnc1	x	4	2	9	-1	x	x
CN(C)c1ccc(/C=C2\CCC/C(=C\c3ccccc3)C2=O)cc1	-3	-10	3	5	-1	x	x
COc1ccc(NC(=O)N2CCN(C(=O)C(Cc3ccc(F)cc3)NC(C)=O)CC2)cc1 (configuration not stated)	-1	1	-8	2	3	x	x
CN(C)CCOc1nc(-c2ccccc2)nc2c1oc1ccccc12	11	18	-1	21	16*	4	6
O=C(CCCN=C1NS(=O)(=O)c2ccccc21)OCC(=O)c1ccccc1Cl	3	4	3	-1	-1	x	x
CN(CC(=O)Nc1cccc(F)c1)C(=O)CCc1nc2ccccc2c(=O)[nH]1	2	3	-4	-7	-1	x	x
Nc1c(C(=O)NCc2ccc3c(c2)OCO3)nnn1Cc1ccc(Br)cc1	3	-27	-5	1	18*	7	10
CCSc1nc2ccc(N3C(=O)C4C5C=CC(C5)C4C3=O)cc2s1 (configuration not stated)	7	-6	24	1	0	x	x
CC(NC(=O)CCSc1nc(-c2ccc3c(c2)OCO3)cc(C(F)(F)F)n1)c1ccccc1 (configuration not stated)	10	-14	7	-2	-1	x	x
COc1ccc(C2=Nn3c(nnc3-c3ccc(OC)cc3)SC2)cc1	0	-2	-33	2	-1	x	x
Cc1cccc(OCC(=O)NCC(=O)N/N=C/c2ccc(O)cc2O)c1	-36	11	9	4	3	x	x
COc1ccc(S(=O)(=O)N(C)CC(=O)NCCCn2ccnc2)cc1Cl	-12	4	6	7	-1	x	x
O=C(NCCc1ccccc1F)C1CCC(=O)N(Cc2ccc(Cl)cc2)C1 (configuration not stated)	-12	5	1	5	-1	x	x
C=CCC[C@@H](CCCCC)OC(=O)/C=C/[C@H](O)[C@@H](O)C[C@H](O)CC=C	x	x	x	-4	x	x	x
COc1ccc(-c2cc(NC(C)=O)c3ncc(-c4ccc(OC)c(OC)c4)n3c2)cc1OC	x	x	11	2	15*	23*	2
CCCCNC(=S)N(C)/N=C/c1ccc(OCC(=O)Nc2c(C)cc(C)cc2C)c(OC)c1	-4	9	12	-1	14*	11*	8
SMILES	PfG6PD inh	B2AR ag	MC4R antagonist	ABHD5 PLIN5 PPI	MC4R barr agon	MC4R barr ag	MOR-DOR barr ag
CCc1nonc1NC(=O)c1oc2cc(C)c(C)cc2c1C	-11	5	1	-4	12*	2	6
CCCCCN(C(=O)CCC(=O)OCC(=O)c1c(C)cc(C)cc1C)c1c(N)n(CCCC)c(=O)[nH]c1=O	4	3	6	2	-1	x	x
Clc1ccc(CNCc2cccs2)c(Cl)c1	-8	-1	14	0	11*	2	4
CC(=O)c1cc2c(cc1NC(=O)c1ccc(C)cc1)OCCO2	3	-1	1	-2	9.6*	2	1
CCCC1NC(C(=O)O)Cc2c1[nH]c1ccccc21 (configuration not stated)	3	12	6	3	-1	x	x
O=C(c1ccccc1NS(=O)(=O)c1cccc(C(F)(F)F)c1)N1CCc2ccccc21	-20	5	16	0	10*	1	6
Cc1ccc2nsnc2c1S(=O)(=O)N(Cc1ccco1)Cc1cc2cccc(C)c2[nH]c1=O	-5	15	8	-7	2	x	x
Cc1ccccc1-n1c(=O)c2ccccc2n2cnnc12	6	-16	-9	-1	0	x	x
COc1cc(-c2nc3ccccn3c2NCC2CCCO2)ccc1O (configuration not stated)	11	-16	-4	4	-2	x	x
COc1ccccc1Oc1coc2cc(OCC(N)=O)ccc2c1=O	-6	1	8	0	-1	x	x
O=C(OC1CCN(c2ccc([N+](=O)[O-])cc2)CC1)c1ccccc1	-14	-6	2	-3	20*	2	6
CCC(=O)c1cn(CC(=O)Nc2ccc(OC)cc2)c2ccccc12	2	-7	8	0	0	x	x
COc1ccc(CNC(=O)CCCn2nc(C)c3c(C)n(-c4ccc(C)cc4)nc3c2=O)cc1	-11	8	17	3	0	x	x
c1ccc(-c2nc(-c3cccs3)[nH]c2-c2ccccc2)cc1	6	-1	7	0	9.6*	3	5
CC1(C(=O)NS(=O)(=O)c2ccc(Cl)cc2)CCN1C(=O)Cc1cccs1 (configuration not stated)	x	x	6	9	-1	x	x
CN(C)c1ccc(C=c2c3ccccc3n3c2cc(-c2ccccc2)[n+]3C)cc1	49	-588	-23	18	-2	x	x
CC(=O)Nc1cccc(C(=O)/C=C/c2ccc[nH]2)c1	21	-4	-11	6	-4	x	x
CCOc1ccccc1NC(=O)Cn1nnc(-c2ccc(OCC)c(OCC)c2)n1	-7	-5	-1	-5	9.7*	3	4
CCOC(=O)c1ccc(Nc2nc(-c3cccnc3)nc3ccccc23)cc1	-8	18	11	7	57*	0	7
